Experimental data: ChEMBL document CHEMBL4118110, “The identification of inhibitory compounds of Rickettsia prowazekii methionine aminopeptidase for antibacterial applications” (Bioorg Med Chem Lett, 2018)

Experiments:
[1] = (§1) Inhibition of Rickettsia prowazekii N-terminal His6-tagged methionine aminopeptidase 1 expressed in Escherichia coli DLB3 Rosetta cells at 10 uM using Met-AMC as substrate preincubated for 1 hr followed by 30 mins incubation after substrate addition measured after 90 mins in presence of MnCl2 by fluorescence assay relative to control
How it was run: (§2)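 Recombinant R. prowazekii MetAP with Mn(II) as the metal cofactor. Met-AMC substrate; release of free AMC is followed by fluorescence (excitation 360 nm, emission 460 nm). Activity is the slope of fluorescence versus time, compared with an uninhibited control.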

[2] = as §1, with “cells” for “cells at 10 uM”, “assay” for “assay relative to control”; how it was run: as §2

Compound | inhibition [1] [%] | IC50 [2] [µM]
C=C(C)Cn1cnc2sc(C(=O)O)c(C)c2c1=O | 8 to 33 | 
O=C(O)c1ccc(S(=O)(=O)N2CCOCC2)o1 | 8 to 67 | 
Cc1cc(O)c2c(c1Cl)C(=O)C=CC2=O | 31 to 66 | 
CCN1CCN(Cc2ccc(O)c3ncccc23)CC1 | 20 to 39 | 
Cc1n[nH]c(O)c1C1=NCCCCC1 | 4 to 65 | 
COc1ccccc1-c1cc(C(=O)O)no1 | 33 to 48 | 
O=C(Nc1ccccc1)C(=O)Nc1ccccc1 | 2 to 39 | 
O=C(O)c1cnc(-c2cccc(Cl)c2)o1 | 1 to 37 | 
Nc1nnc(SCC(=O)OC2CCCCC2)[nH]1 | 60 to 68 | 
O=c1[nH]c2cccc3c2n(c1=O)CCO3 | 24 to 32 | 
COc1cccc(-c2nnc(CN)o2)c1 | 1 to 33 | 
Nc1nnc(SCc2cccc(Cl)c2)[nH]1 | 1 to 23 | 
O=c1cc(CN2CCCCCC2)occ1O | 32 to 44 | 
CC(C)c1ccc2nc(-c3ccccn3)cc(C(=O)O)c2c1 | 18 to 56 | 
Cc1ccc2nc(-c3ccccn3)c(C(=O)O)cc2c1 | 1 to 13 | 
CC(C)CNC(=O)c1ccc2[nH]c(=O)c(=O)[nH]c2c1 | 35 to 44 | 
O=C(O)c1ccc(CSc2nnc[nH]2)o1 | 16 to 21 | 
COc1ccc(N2C(=O)CCC2=O)cc1S(=O)(=O)Nc1cccc2cccnc12 | 14 to 36 | 
Cc1ccc(C(=O)CSc2nnc(N)[nH]2)cc1 | 17 to 52 | 
O=C(CSc1nnc(-c2ccco2)[nH]1)c1ccccc1 | 17 to 22 | 
COc1ccc(OCCSc2n[nH]c(N)n2)cc1 | 27 to 32 | 
CCCCOC(=O)CSc1nnc(N)[nH]1 | 39 to 62 | 
O=C(O)c1cc(-c2ccccn2)nc2ccccc12 | 37 to 55 | 

Compound | inhibition [1] [%] | IC50 [2] [µM]
CCc1n[nH]c(SCC(=O)c2ccc(C)c(C)c2)n1 | 5 to 38 | 
Cc1cc(C)n2c(C(N)CC(C)C)nnc2n1 (configuration not stated) | 6 to 23 | 
Cc1c(C(=O)O)sc2ncn(C)c(=O)c12 | 9 to 47 | 
O=C(O)c1ccc(Sc2ccc(Br)cc2)o1 | 1 to 48 | 
Nc1nnc(SCC(=O)OCCOc2ccccc2)[nH]1 | 47 to 56 | 
Cc1nnc(SCC(=O)c2ccc(C(C)C)cc2)[nH]1 | 1 to 41 | 
c1ccn2c(C3CCCN3)nnc2c1 (configuration not stated) | 2 to 51 | 
Cc1ccc(NC(=O)CSc2nnc[nH]2)c(C)c1 | 25 to 66 | 
CN(C)C(=O)CSc1n[nH]c(-c2ccco2)n1 | 1 to 3 | 
Nc1ccccc1-c1nc(-c2ccc(F)cc2)no1 | 1 to 44 | 
CC(C)c1ccc(CSc2nnc(N)[nH]2)cc1 | 48 to 90 | 
O=C(O)C1Cc2c([nH]c3ccccc23)CN1 (configuration not stated) | 17 to 19 | 
O=C(O)c1nn(-c2ccccc2)c2c1CCC2 | 45 to 51 | 
c1ccc(-c2n[nH]c(-c3ccccn3)n2)cc1 | 6 to 23 | 
CC(C)N1CC(=O)C(c2nc3ccccc3[nH]2)=C1N | 25 to 26 | 
Nc1n[nH]c(SCC(=O)c2ccc([N+](=O)[O-])cc2)n1 | 19 to 53 | 
O=C(O)C1CCCN1C(=O)c1ccco1 (configuration not stated) | 7 to 9 | 
O=C(O)c1ccc(COc2ccc(F)cc2)o1 | 10 to 16 | 
Cc1ccc(OCc2ccc(C(=O)O)o2)cc1 | 1 to 22 | 
Nc1nnc(SCCOc2ccc(Cl)cc2)[nH]1 | 31 to 32 | 
CCSc1nnc([C@@H]2CCCN2)o1 | 1 to 34 | 
Cc1cc(C(=O)O)nn1-c1cccc(Cl)c1 | 1 to 22 | 
Cc1c(C(=O)O)sc2ncn(C(C)C)c(=O)c12 | 5 to 19 | 

Compound | inhibition [1] [%] | IC50 [2] [µM]
CC(=O)c1c(O)nc2ccccn12 | 16 to 43 | 
Nc1nnc(SCCCc2ccccc2)[nH]1 | 18 to 37 | 
O=C(O)c1ccc(-c2ccc(Cl)c(Cl)c2)o1 | 46 to 51 | 
Cc1ccc(N2C(=O)CC(Sc3nc[nH]n3)C2=O)cc1 (configuration not stated) | 40 to 56 | 
Nc1nnc(SCC(=O)OC2CCCC2)[nH]1 | 53 to 59 | 
COc1ccccc1NC(=O)CSc1nnc(C)[nH]1 | 1 to 15 | 
O=C(O)c1n[nH]c2ccccc12 | 35 to 36 | 
Cc1nc(-c2ccccn2)sc1C(=O)N1CCCCC1 | 15 to 20 | 
Cc1c(C(=O)O)sc2nc(CN(C)C)[nH]c(=O)c12 | 20 to 25 | 
O=C(O)c1ccc(S(=O)(=O)c2ccc(Cl)cc2)o1 | 41 to 68 | 
COCCn1cnc2sc(C(=O)O)c(C)c2c1=O | 20 to 24 | 
CCc1nnc(SCC(=O)c2ccc(OC)cc2)[nH]1 | 1 to 22 | 
Cc1ccc(S(=O)(=O)c2ccc(C(=O)O)s2)cc1 | 10 to 67 | 
CCOC(=O)CSc1nnc(CC)[nH]1 | 6 to 22 | 
O=C(CSc1nnc(-c2ccco2)[nH]1)N1CCOCC1 | 24 to 40 | 
CC(=O)Nc1ccc(C(=O)CSc2nnc(C)[nH]2)cc1 | 1 to 39 | 
Nc1n[nH]c(SCCN2C(=O)c3ccccc3C2=O)n1 | 45 to 50 | 
COc1ccccc1NC(=O)CSc1nc[nH]n1 | 19 to 52 | 
O=C(O)c1nc(C2CC2)n2ccccc12 | 40 to 68 | 
c1ccc(-c2nc3ccccc3o2)nc1 | 1 to 46 | 
Cc1ccc(C2NC(C(=O)O)CS2)cc1 (configuration not stated) | 1 to 74 | 
CCCCCCSc1nnc(N)[nH]1 | 1 to 3 | 
O=C(O)c1ccc(CSc2ccc(Cl)cc2)o1 | 20 to 28 | 

Compound | inhibition [1] [%] | IC50 [2] [µM]
Cc1ccc(SCc2ccc(C(=O)O)o2)cc1 | 4 to 9 | 
Cc1c(C(=O)O)sc2ncn(CC(=O)O)c(=O)c12 | 2 to 44 | 
Cc1ccc(-c2nnc(C(C)N)o2)cc1 (configuration not stated) | 21 to 49 | 
O=C(O)c1ccc(S(=O)(=O)c2ccccc2)o1 | 18 to 49 | 
O=C(O)c1cc(-c2cccnc2)on1 | 29 to 33 | 
O=C(O)c1cn(-c2ccccc2)nn1 | 1 to 47 | 
CC(Sc1nnc(N)[nH]1)C(=O)OC1CCCCC1 (configuration not stated) | 46 to 54 | 
Nc1ccncc1-c1ccc(C(=O)O)s1 | 12 to 58 | 
Cc1nnc(SCC(=O)c2cccc3ccccc23)[nH]1 | 38 to 67 | 
Cc1cccc(CSc2nnc(N)[nH]2)c1 | 27 to 46 | 
O=C(O)c1ccc(-c2cc(Cl)ccc2Cl)s1 | 1 to 80 | 
O=C(O)c1cc(=O)c2ccccc2[nH]1 | 7 to 59 | 
NC(=O)CSc1n[nH]c(-c2ccco2)n1 | 1 to 50 | 
COCc1nc(=O)c2c(C)c(C(=O)O)sc2[nH]1 | 2 to 48 | 
c1ccc2[nH]c(C3CCCN3)nc2c1 (configuration not stated) | 6 to 23 | 
COc1cccc(-c2nnc(-c3ccccc3N)[nH]2)c1 | 1 to 19 | 
Cc1c(C(=O)O)sc2ncn(CC3CCCO3)c(=O)c12 (configuration not stated) | 10 to 24 | 
Cc1nnc(SCC(=O)N2CCCc3ccccc32)[nH]1 | 43 to 44 | 
CN(C)Cc1c(C(=O)O)nc2ccccn12 | 11 to 20 | 
Cc1c(C(=O)O)sc2nc3n(c(=O)c12)CCC3 | 34 to 50 | 
CC(C)N(C(=O)CSc1nnc(N)[nH]1)c1ccccc1 | 24 to 64 | 
CCOC(=O)CSc1nnc(-c2ccncc2)[nH]1 | 1 to 59 | 
Cc1ccc(-c2ccc(C(=O)O)s2)cc1 | 4 to 18 | 

Compound | inhibition [1] [%] | IC50 [2] [µM]
CC(=O)c1c(Nc2ccc(F)cc2)oc(C)cc1=O | 23 to 58 | 
COC(=O)c1ccc(CSc2nc[nH]n2)o1 | 30 to 59 | 
c1ccn2c(C3CCCNC3)nnc2c1 (configuration not stated) | 2 to 47 | 
Nc1cc(-c2ccccn2)n[nH]1 | 1 to 45 | 
CCc1nnc(SCC(=O)c2ccc(C(C)C)cc2)[nH]1 | 9 to 44 | 
Nc1nnc(SCCN2CCCCC2)[nH]1 | 1 to 34 | 
Cc1ccc(C(=O)CSc2nnc(-c3ccco3)[nH]2)cc1 | 24 to 26 | 
CC(C)(C)c1ccc(OCCSc2nnc(N)[nH]2)cc1 | 25 to 28 | 
COc1cc(C=O)ccc1OCc1ccc(C(=O)O)o1 | 36 to 53 | 
O=Cc1ccc(OCc2ccc(C(=O)O)o2)cc1 | 40 to 59 | 
Sc1n[nH]c(-c2csc3c2CCCC3)n1 | 45 to 49 | 
CCc1nnc(SCC(=O)c2ccc([N+](=O)[O-])cc2)[nH]1 | 75 to 81 | 
COc1cccc(-c2cc(C(=O)O)no2)c1 | 31 to 35 | 
CCc1ccc(NC(=O)CSc2nnc[nH]2)cc1 | 18 to 60 | 
O=C(O)c1ccc(S(=O)(=O)Cl)s1 | 2 to 36 | 
Nc1nnc(SCCc2ccccc2)[nH]1 | 14 to 42 | 
CC(N)c1ncc(-c2ccc(F)cc2)o1 (configuration not stated) | 46 to 50 | 
Nc1n[nH]c(SCC(=O)c2cccc([N+](=O)[O-])c2)n1 | 8 to 49 | 
COc1ccc(O)c(C2=NNC(c3ccc(F)cc3)C2)c1 (configuration not stated) | 26 to 48 | 
O=C(O)c1cc([N+](=O)[O-])c(Cl)s1 | 7 to 63 | 
O=C(O)c1ccc(S(=O)(=O)c2ccccc2)s1 | 29 to 65 | 
Cc1nc(C(=O)O)c(-c2ccccc2F)s1 | 26 to 31 | 
O=C(NCc1ccccn1)c1ccc2[nH]c(=O)c(=O)[nH]c2c1 | 36 to 40 | 

Compound | inhibition [1] [%] | IC50 [2] [µM]
CC(C)OC(=O)CSc1nnc(N)[nH]1 | 23 to 38 | 
O=C(O)C1=NN(c2ccccc2)C(=O)CC1 | 14 to 39 | 
Cc1ccc(S(=O)(=O)Cc2ccc(C(=O)O)o2)cc1 | 12 to 25 | 
COc1ccccc1C1CC(c2cc(F)ccc2O)=NN1 (configuration not stated) | 1 to 57 | 
Cc1n[nH]c(SCC(=O)c2cccc([N+](=O)[O-])c2)n1 |  | 1.2
O=C(O)c1ccc(COc2ccccc2F)o1 | 5 to 46 | 
Nc1nnc(SCCC(=O)OC2CCCCC2)[nH]1 |  | 9.4
COC(=O)c1ccc(CSc2nnc(N)[nH]2)cc1 | 36 to 46 | 
Cc1[nH]nc(C(=O)O)c1-c1ccccc1 | 2 to 37 | 
Cc1c(C(=O)O)sc2ncn(C3CCCCC3)c(=O)c12 | 17 to 26 | 
O=C1CCC(c2ccccc2O)=NN1 | 51 to 54 | 
Cc1cccc(-c2nnc(C(C)N)o2)c1 (configuration not stated) | 1 to 43 | 
c1ccc(-c2cc[nH]n2)nc1 | 2 to 52 | 
NC(=O)CSc1nnc(-c2ccccc2)[nH]1 | 22 to 45 | 
Cc1ccc(-c2noc(-c3ccccc3N)n2)cc1 | 2 to 52 | 
Cc1c(C(=O)O)sc2nc[nH]c(=O)c12 | 44 to 51 | 
O=C1C(Cl)=C(N2CCCCC2)C(=O)c2ccccc21 | 12 to 46 | 
CN(C)C(=O)CSc1nnc(-c2ccncc2)[nH]1 | 21 to 44 | 
O=C(O)CC(Sc1nnc[nH]1)c1ccc(Cl)cc1 (configuration not stated) | 54 to 55 | 
O=C(O)c1ccc(Cn2cnc3ccccc32)o1 | 9 to 23 | 
Nc1n[nH]c(SCc2cccc(Br)c2)n1 | 55 to 64 | 
CCc1n[nH]c(SCC(=O)c2cccc([N+](=O)[O-])c2)n1 | 16 to 44 | 
